The text below walks through data of ChEMBL document CHEMBL1143314, “Bone selective effect of an estradiol conjugate with a novel tetracycline-derived bone-targeting agent” (2009).

The source made the active and inactive calls. The rule behind the calls is not given here.

The subject of experiment [1] is Hydroxyapatite. Kind of experiment: Binding affinity to bone mineral hydroxyapatite assessed as binding index. Summed up:
(§1)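 Analyte 10^-5 M final in 50 mM Tris–HCl pH 7.4, 1% DMSO (from 10^-3 M DMSO stock), mixed by inversion 4 min with HA slurry (0.5 g/100 mL) or buffer alone, centrifuged 12,000g 3 min. Supernatant UV-vis scanned 220–520 nm; concentration at λmax by Beer–Lambert; fraction adsorbed calculated. Tetracycline reference set to index 100.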

Experiment [2] relates to Hydroxyapatite. Briefly: Binding affinity to bone mineral hydroxyapatite. The method in brief: as §1
The test system of experiment [3] is Rattus norvegicus. Briefly: Antibone resorptive activity in sc dosed Sprague-Dawley rat assessed as inhibition of bilaterally ovariectomization-induced decrease in body weight normalized uterine mass administered 4 days after sugery at three times per week schedule for 6 weeks. In kind it is functional. The method in brief: (§2)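 Three-month-old female Sprague–Dawley rats, bilaterally ovariectomized or sham-operated, given vehicle or drug s.c. three times weekly from 4 days post-surgery for 6 weeks. Excised femur and uterus weighed, normalized to body mass. Percent effect = (treatment − OVX control)/(sham − OVX control); n = 6–10 per group; mean SEM; ED50 from dose–response curves.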

Experiment [4] has as its system Rattus norvegicus. Kind of experiment: Antibone resorptive activity in sc dosed Sprague-Dawley rat assessed as inhibition of bilaterally ovariectomization-induced decrease in body weight normalized femoral mass administered 4 days after sugery at three times per week schedule for 6 weeks. In kind it is functional. The method in brief:
as §2

In experiment [5] the test system is Hydroxyapatite. Briefly: Binding affinity to bone mineral hydroxyapatite relative to tetracyclin. The method in brief: as §1

Usually ED50 stands for the dose at which the effect has come halfway, by size or by number of responders.

As for `CN(C)[C@@H]1C(O)=C(C(N)=O)C(=O)[C@@]2(O)C(O)=C3C(=O)c4c(O)cccc4[C@@](C)(O)[C@H]3C[C@@H]12`, the Activity in the experiment with Hydroxyapatite [1] was found to be 100.

`O=C(O)c1c(O)cccc1O`: the result in the experiment on Hydroxyapatite [2] was inactive.

Turning to `NC(=O)c1c(O)cccc1O`, the outcome in the experiment with Hydroxyapatite [2] was inactive.

For the compound `NC(=O)C1C(=O)CCCC1=O`, the outcome in the experiment on Hydroxyapatite [2] was inactive.

Take `C[C@]12CC[C@@H]3c4ccc(O)cc4CC[C@H]3[C@@H]1CC[C@@H]2O` [ESTRADIOL]: the ED50 in the experiment on Rattus norvegicus [3] was determined as 0.009 µmol/kg; in the experiment with Rattus norvegicus [4], 0.01 µmol/kg. Moreover, in the experiment with Rattus norvegicus [4], the Activity entry was “Dose-dependent effect”.

For `NC(=O)c1c(O)ccc(N)c1O`, in the experiment on Hydroxyapatite [5], the Activity turned out to be 50%.
